These results are taken from ChEMBL document CHEMBL1143723, “Antiproliferative cardenolides of an Elaeodendron sp. from the Madagascar rain forest(1)” (J Nat Prod, 2007).

What all share (type): functional, cell-based
Experiment [1] concerns A2780. As to the kind of experiment: Antiproliferative activity against human A2780 cells.
Experiment [2] concerns MDA-MB-435. The experiment in a line: Antiproliferative activity against human MDA-MB-435 cells. Put shortly: (§1)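 Cultured human cancer lines (MDA-MB-435 breast, HT-29 colon, H522-T1 non-small cell, U937 histiocytic lymphoma) were exposed to compound, and growth was read by luminescence. The method follows an earlier report, with luminescence measured on a multilabel reader.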

For experiment [3], the system named is U-937. The experiment in a line: Antiproliferative activity against human U937 cells. Put shortly:
as §1

A short description of experiment [4]: Antiproliferative activity against human H522T1 cells. To be noted: H522-T1. Put shortly: as §1
Experiment [5] relates to HT-29. The experiment in a line: Antiproliferative activity against human HT29 cells. Put shortly:
as §1

SMILES strings stand for the structures.

Take `CO[C@H]1CCO[C@@H](O[C@@H]2C=C3CC[C@@H]4[C@H](CC[C@]5(C)[C@@H](C6=CC(=O)OC6)CC[C@]45O)[C@@]3(C)C[C@H]2O)[C@H]1O`: half-maximal inhibition in experiment [1] (IC50) was put at 2500 nM.

Turning to `CO[C@H]1CCO[C@H]2O[C@@H]3C=C4CC[C@@H]5[C@H](CC[C@]6(C)[C@@H](C7=CC(=O)OC7)CC[C@]56O)[C@@]4(C)C[C@H]3O[C@]21O` [ELAEODENDROSIDE B], the IC50 (commonly the point on the concentration scale where inhibition reaches its midpoint) in experiment [1] turned out to be 19 nM; in experiment [2] it was 150 nM; in experiment [3], 50 nM; in experiment [4], 80 nM; in experiment [5] it was 80 nM.

`CO[C@H]1CCO[C@H]2O[C@@H]3C=C4CC[C@@H]5[C@H](CC[C@]6(C)[C@@H](C7=CC(=O)OC7)[C@@H](OC(C)=O)C[C@]56O)[C@@]4(C)C[C@H]3O[C@]21O` [ELAEODENDROSIDE F]: half-maximal inhibition in experiment [1] (IC50) was put at 190 nM.

As to `CO[C@@H]1CCO[C@H]2O[C@@H]3C=C4CC[C@@H]5[C@H](CC[C@]6(C)[C@@H](C7=CC(=O)OC7)[C@@H](OC(C)=O)C[C@]56O)[C@@]4(C)C[C@H]3O[C@]21O` [ELAEODENDROSIDE G], it took 100 nM to reach half-maximal inhibition in experiment [1] (IC50).

For `CO[C@@H]1C[C@@H](C)O[C@H]2O[C@@H]3C=C4CC[C@@H]5[C@H](CC[C@]6(C)[C@@H](C7=CC(=O)OC7)[C@@H](OC(C)=O)C[C@]56O)[C@@]4(C)C[C@H]3O[C@]21O` [ELAEODENDROSIDE T], the IC50 in experiment [1] was determined as 85 nM; in experiment [2] it was 370 nM; in experiment [3], 150 nM; in experiment [4], 180 nM; in experiment [5] it was 180 nM.

`CO[C@H]1CCO[C@@H](O[C@@H]2C=C3CC[C@@H]4[C@H](CC(=O)[C@]5(C)[C@@H](C6=CC(=O)OC6)CC[C@]45O)[C@@]3(C)C[C@H]2O)[C@H]1O` [ELAEODENDROSIDE U] yielded an IC50 in experiment [1] of 30000 nM.
